Among the data in paper PMC9033243 (RSC Advances, 2021) are MIC and inhibition values, retold here.

One assay has as its system E. coli (25922). In words: Antimicrobial susceptibility test. Particulars: Escherichia coli, 18 h, read-out: MIC E. coli (25922). It is filed as cell-based. Summed up:
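Exponential-phase cells diluted to about 5 × 10^5 cfu mL−1, in CA-MHB for S. aureus ATCC 29213 and MHB for E. coli ATCC 25922. Test compound serially diluted in DMSO from a DMSO stock; final DMSO 1% (v/v), with 1% DMSO controls. After 37 °C for 18 h, OD600 is read and % inhibition taken against controls. MIC is the lowest concentration giving ≥90% inhibition. Three independent assays.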

Another assay concerns the target T1, E. coli PBP 1b (Escherichia coli, UniProt P02919).
T1 sequence (P02919 1-844): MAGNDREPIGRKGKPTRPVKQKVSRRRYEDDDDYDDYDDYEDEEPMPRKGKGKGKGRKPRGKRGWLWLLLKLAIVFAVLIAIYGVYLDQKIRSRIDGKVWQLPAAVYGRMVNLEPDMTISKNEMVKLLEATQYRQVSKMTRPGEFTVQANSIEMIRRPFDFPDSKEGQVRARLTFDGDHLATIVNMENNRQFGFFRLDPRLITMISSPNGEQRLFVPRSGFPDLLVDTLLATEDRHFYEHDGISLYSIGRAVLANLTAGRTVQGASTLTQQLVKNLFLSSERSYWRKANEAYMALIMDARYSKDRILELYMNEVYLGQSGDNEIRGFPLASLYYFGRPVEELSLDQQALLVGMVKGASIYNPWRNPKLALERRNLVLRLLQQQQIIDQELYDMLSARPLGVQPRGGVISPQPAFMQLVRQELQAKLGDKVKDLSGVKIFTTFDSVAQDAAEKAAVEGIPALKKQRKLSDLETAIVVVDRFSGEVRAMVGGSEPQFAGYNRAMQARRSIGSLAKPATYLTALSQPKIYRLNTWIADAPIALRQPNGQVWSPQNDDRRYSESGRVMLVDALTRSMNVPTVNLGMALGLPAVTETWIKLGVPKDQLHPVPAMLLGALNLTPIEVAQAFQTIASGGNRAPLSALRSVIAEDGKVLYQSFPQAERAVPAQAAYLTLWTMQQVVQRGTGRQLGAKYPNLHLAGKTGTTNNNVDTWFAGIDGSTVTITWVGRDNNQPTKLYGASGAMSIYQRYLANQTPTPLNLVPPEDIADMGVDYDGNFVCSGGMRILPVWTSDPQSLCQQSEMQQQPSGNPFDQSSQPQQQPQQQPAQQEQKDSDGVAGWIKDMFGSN
In words: Lipid II-based in vitro transglycosylation assay. It is filed as biochemical. Particulars: read-out: Inhibition of PBP 1b activity at 50 μM. Summed up: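 E. coli PBP 1b (13.2 nM) is preincubated with test compound for 5 min at 30 °C. Buffer: 50 mM HEPES pH 7.5, 200 mM NaCl, 10 mM CaCl2, 0.08% decyl PEG, 10% DMSO, 15% methanol, 2 U μL−1 muramidase. Dansyl-lipid II (5 μM) is added for 5 min at 30 °C. Moenomycin A (1 μM, 10 min) quenches […]. Read by anion-exchange HPLC, in duplicate. IC50 from Hill fit; Ki via IC50 = Ki(1 + [s]/Km), Km = 1.8 μM.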

Each structure is given as a SMILES string. Where only a bound is given, the exact number is not on record here.

The MIC is the lowest concentration found to suppress growth. What is called inhibition is the relative decrease from the control value, in per cent. Regarding `C=C(C/C=C(\C)CCC=C(C)C)CCC(C)(C)/C=C/CC/C(C)=C\CO[C@H](COP(=O)(O)O[C@H]1O[C@H](C(N)=O)[C@@](C)(O)[C@H](OC(N)=O)[C@H]1O[C@@H]1O[C@H](CO[C@@H]2O[C@H](CO)[C@@H](O)[C@H](O)[C@H]2O)[C@@H](O[C@@H]2O[C@H](C)[C@@H](O[C@@H]3O[C@H](C(=O)NC4=C(O)CCC4=O)[C@H](O)[C@H](O)[C@H]3O)[C@H](O)[C@H]2NC(C)=O)[C@H](O)[C@H]1NC(C)=O)C(=O)O` [Moenomycin A], the MIC with E. coli (25922) was over 96 µg/mL. For the same molecule, the inhibition at 50 µM on E. coli PBP 1b came out at 100%.
